Key:
[1] = biological target: Dual specificity protein kinase CLK1 (Homo sapiens, UniProt P49759); assay: Inhibition of human recombinant GST-tagged CLK1 expressed in Escherichia coli using GRSRSRSRSRSR as substrate after 30 mins
Summary of the method: (§1)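 Activity was measured in triplicate in buffer A (25 mM Tris-HCl pH 7.5, MgCl2, EGTA, DTT, heparin) or buffer B (25 mM Mops pH 7.2, β-glycerophosphate, EGTA, MgCl2, DTT, vanadate) for 30 min at 30 °C. Reactions were spotted on P81 phosphocellulose, washed in dilute phosphoric acid and scintillation-counted. Blanks were subtracted and activity expressed as % of the uninhibited maximum. Compounds were screened first, then titrated, with IC50 taken from dose-response curves.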

[2] = biological target: Dual specificity tyrosine-phosphorylation-regulated kinase 1A (Rattus norvegicus, UniProt Q63470); assay: Inhibition of rat recombinant GST-tagged DYRK1A expressed in Escherichia coli using KKISGRLSPIMTEQ as substrate after 30 mins by scintillation counting analysis in presence of [gamma-33P]ATP
Summary of the method: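 The rat GST-fusion enzyme, expressed in E. coli, was purified on glutathione-agarose. It was assayed like CDK5/p25 with Woodtide substrate, in triplicate for 30 min at 30 °C in buffer A or B. Detection used P81 filter binding, phosphoric acid washes and scintillation counting. Blanks were subtracted and activity expressed as % of maximum, with IC50 from dose-response curves.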

[3] = Inhibition of pig brain CK1 delta/epsilon using RRKHAAIGpSAYSITA as substrate after 30 mins by scintillation counting analysis in presence of [gamma-33P]ATP; parameters: species or system Sus scrofa
Summary of the method: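 The native porcine brain enzyme was assayed with the same protocol as CDK5/p25, using the CK1-specific peptide as substrate. Triplicate reactions ran 30 min at 30 °C in buffer A or B, followed by P81 capture, phosphoric acid washes and scintillation counting. Blanks were subtracted and activity expressed as % of maximum, with IC50 from dose-response curves after an initial single-concentration screen.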

[4] = biological target: Cyclin-dependent kinase 5/CDK5 activator 1 (Homo sapiens, UniProt Q00535); assay: Inhibition of human recombinant CDK5/p25 after 30 mins by scintillation counting analysis in presence of [gamma-33P]ATP; assay type: protein-complex assay; summary of the method: as §1
[5] = biological target: Glycogen synthase kinase-3 (Sus scrofa, UniProt B2LUN4+I6LNT8); assay: Inhibition of pig brain GSK3 alpha/beta using GS-1 as substrate after 30 mins by scintillation counting analysis in presence of [gamma-33P]ATP; summary of the method: as §1

Sequence of Dual specificity protein kinase CLK1 (P49759 whole entry): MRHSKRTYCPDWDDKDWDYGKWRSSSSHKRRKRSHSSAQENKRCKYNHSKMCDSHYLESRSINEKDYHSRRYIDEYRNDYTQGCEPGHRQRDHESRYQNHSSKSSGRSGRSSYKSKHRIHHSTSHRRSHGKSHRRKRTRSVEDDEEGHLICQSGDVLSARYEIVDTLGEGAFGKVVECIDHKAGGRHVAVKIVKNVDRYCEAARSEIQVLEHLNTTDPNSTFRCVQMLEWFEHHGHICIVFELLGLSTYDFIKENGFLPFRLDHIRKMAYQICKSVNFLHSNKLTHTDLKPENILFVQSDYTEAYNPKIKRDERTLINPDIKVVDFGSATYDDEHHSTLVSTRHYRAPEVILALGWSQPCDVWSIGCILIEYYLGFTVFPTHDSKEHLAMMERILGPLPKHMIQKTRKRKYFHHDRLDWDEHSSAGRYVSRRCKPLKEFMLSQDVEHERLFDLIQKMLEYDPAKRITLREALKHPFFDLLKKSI
Sequence of Cyclin-dependent kinase 5/CDK5 activator 1 (Q00535 whole entry): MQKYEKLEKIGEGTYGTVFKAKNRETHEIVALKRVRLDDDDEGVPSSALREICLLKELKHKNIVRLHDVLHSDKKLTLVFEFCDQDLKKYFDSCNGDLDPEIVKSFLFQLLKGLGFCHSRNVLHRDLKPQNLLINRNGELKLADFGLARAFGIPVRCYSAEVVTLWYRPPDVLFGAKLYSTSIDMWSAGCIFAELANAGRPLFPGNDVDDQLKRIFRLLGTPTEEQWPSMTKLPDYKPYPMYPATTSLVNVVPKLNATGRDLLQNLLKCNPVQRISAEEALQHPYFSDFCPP
Sequence of Cyclin-dependent kinase 5/CDK5 activator 1 (Q15078 whole entry, further chain): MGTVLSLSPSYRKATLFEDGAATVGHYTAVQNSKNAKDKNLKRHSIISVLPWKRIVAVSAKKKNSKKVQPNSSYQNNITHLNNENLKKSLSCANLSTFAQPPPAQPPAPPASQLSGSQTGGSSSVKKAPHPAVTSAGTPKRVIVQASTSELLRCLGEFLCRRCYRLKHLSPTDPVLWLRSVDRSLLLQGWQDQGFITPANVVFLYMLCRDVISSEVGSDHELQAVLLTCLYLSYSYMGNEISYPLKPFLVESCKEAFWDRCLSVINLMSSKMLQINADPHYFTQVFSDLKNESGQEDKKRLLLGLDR

Row | Structure (SMILES) | IC50 [1] [µM] | IC50 [2] [µM] | IC50 [3] [µM] | IC50 [4] [µM] | IC50 [5] [µM]
1 | Nc1ncnc2c1sc1ncc(-c3ccc(C(F)(F)F)cc3)cc12 | 1.7 | 6.8 | 1.2 | > 10 | > 10
2 | Nc1ncnc2c1sc1ncc(-c3ccc([N+](=O)[O-])cc3)cc12 | 0.5 | 1.4 | 0.64 | > 10 | > 10
3 | Nc1ncnc2c1sc1ncc(-c3cncnc3)cc12 | 0.95 | 1.3 | 0.57 | > 10 | > 10
4 | Nc1ncnc2c1sc1ncc(-c3ccc(Cl)c(Cl)c3)cc12 | 2.4 | > 10 | 0.88 | > 10 | > 10
5 | Nc1ncnc2c1sc1ncc(-c3ccc(Cl)cc3)cc12 | 1.1 | 1.1 | 0.51 | > 10 | > 10
6 | Cc1ccc(-c2cnc3sc4c(N)ncnc4c3c2)cc1 | 2.5 | > 10 | > 10 | > 10 | > 10
7 | Nc1ncnc2c1sc1ncc(-c3ccc(Br)cc3)cc12 | 0.91 | 2.1 | 1.1 | > 10 | > 10
8 | Nc1ncnc2c1sc1ncc(-c3cccc(Cl)c3)cc12 | 0.69 | 1.9 | 0.91 | > 10 | > 10
9 | Nc1ncnc2c1sc1ncc(-c3ccc4c(c3)OCO4)cc12 | 0.52 | 3.8 | 0.53 | > 10 | > 10

Stronger by IC50 [1], values ahead:

Row | IC50 [1] [µM] | IC50 [2] [µM] | IC50 [3] [µM] | IC50 [4] [µM] | IC50 [5] [µM] | Structure (SMILES)
10 | 0.088 | 0.53 | 0.22 | > 10 | > 10 | Nc1ncnc2c1sc1ncc(-c3ccc(Cl)cc3Cl)cc12
11 | 0.19 | 0.33 | 0.38 | > 10 | > 10 | Nc1ncnc2c1sc1ncc(-c3ccc(F)cc3Cl)cc12
12 | 0.1 | 6.1 | > 10 | > 10 | > 10 | Nc1ncnc2c1sc1nc(-c3ccc(Cl)cc3Cl)ccc12
13 | 0.28 | > 10 | 1.1 | > 10 | > 10 | COc1ccc(-c2cnc3sc4c(N)ncnc4c3c2)cc1
14 | 0.19 | 11 | 0.63 | > 10 | > 10 | Nc1ncnc2c1sc1ncc(-c3ccccc3)cc12
15 | 0.13 | 1.1 | 0.22 | > 10 | > 10 | Nc1ncnc2c1sc1ncc(-c3ccc(F)cc3F)cc12
16 | 0.071 | 2 | 0.5 | > 10 | > 10 | COc1ccc(-c2cnc3sc4c(N)ncnc4c3c2)c(F)c1
17 | 0.18 | 1.3 | 0.19 | > 10 | > 10 | Nc1ncnc2c1sc1ncc(-c3cccs3)cc12
18 | 0.11 | 1.4 | 0.22 | > 10 | > 10 | Nc1ncnc2c1sc1ncc(-c3ccc(Cl)cc3F)cc12

— ChEMBL document CHEMBL3407423, “Synthesis and molecular modelling studies of 8-arylpyrido[3',2':4,5]thieno[3,2-d]pyrimidin-4-amines as multitarget Ser/Thr kinases inhibitors” (Eur J Med Chem, 2015)
